Reference: ChEMBL document CHEMBL5303300, “EUbOPEN Chemogenomics Library - Multiplex” (2023)
“And” between values parts separate entries of the source, which are not always exact repeats. Identical values can stand only once.

Tested on: U2OS
Test: Multiplex assay against U2OS
Assay type: toxicity, cell-based
Details: human, number of replicates 2
Method in brief: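 At seeding, live cells were stained with Hoechst33342, BioTracker Green Microtubule Cytoskeleton Dye, MitoTracker Red and Annexin V Alexa Fluor 680. After compound addition they were imaged on a CQ1 microscope at 37°C and 5% CO2, and CellPathfinder machine-learning gating sorted them into Hoechst high-intensity objects or normal cells, with normal cells further split into healthy, pyknosed or fragmented nuclei and pyknosed cells into mitotic or apoptotic. Tubulin, mitochondrial-mass and membrane-permeability phenotypes are given as per cents of cells with healthy nuclei.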

[1] = 12 h, 1 µM, compound concentration 1 uM
[2] = 12 h, 10 µM, compound concentration 10 uM
[3] = 24 h, 1 µM, compound concentration 1 uM
[4] = 24 h, 10 µM, compound concentration 10 uM
[5] = 48 h, 1 µM, compound concentration 1 uM
[6] = 48 h, 10 µM, compound concentration 10 uM

COc1cc(C(=O)NC2CCN(C)CC2)ccc1Nc1ncc(C(F)(F)F)c(NCc2ccc(C)cc2N(C)S(C)(=O)=O)n1.O=CO.O=CO
Population Apoptotic (%) [1]: 50% and 69%
Population Fragmented Nuclei (%) [1]: 6% and 5%
Population Healthy Nuclei (%) [1]: 81% and 80%
Population Hoechst High Intensity Objects (%) [1]: 0%
Population Membrane Permeable-Phenotype (%) [1]: 7% and 20%
Population Mitotic Cells (%) [1]: 50% and 30%
Population Normal (%) [1]: 100%
Population Pyknosed Nuclei (%) [1]: 12% and 14%
Population Tubulin-Different-Phenotype (%) [1]: 38% and 40%
Population Apoptotic (%) [2]: 66% and 81%
Population Healthy Nuclei (%) [2]: 25%
Population Hoechst High Intensity Objects (%) [2]: 1% and 3%
Population Membrane Permeable-Phenotype (%) [2]: 38% and 48%
Population Mitochondria Different-Phenotype (%) [2]: 84% and 69%
Population Mitotic Cells (%) [2]: 33% and 18%
Population Normal (%) [2]: 98% and 96%
Population Pyknosed Nuclei (%) [2]: 47% and 66%
Population Tubulin-Different-Phenotype (%) [2]: 100% and 96%
Population Apoptotic (%) [3]: 42% and 74%
Population Fragmented Nuclei (%) [3]: 4% and 5%
Population Healthy Nuclei (%) [3]: 74% and 79%
Population Hoechst High Intensity Objects (%) [3]: 0%
Population Membrane Permeable-Phenotype (%) [3]: 4% and 8%
Population Mitochondria Different-Phenotype (%) [3]: 30% and 36%
Population Mitotic Cells (%) [3]: 57% and 25%
Population Normal (%) [3]: 100%
Population Pyknosed Nuclei (%) [3]: 21% and 15%
Population Tubulin-Different-Phenotype (%) [3]: 26% and 35%
Population Apoptotic (%) [4]: 96% and 93%
Population Healthy Nuclei (%) [4]: 6% and 7%
Population Hoechst High Intensity Objects (%) [4]: 3% and 5%
Population Membrane Permeable-Phenotype (%) [4]: 75% and 80%
Population Mitochondria Different-Phenotype (%) [4]: 100% and 86%
Population Mitotic Cells (%) [4]: 4% and 6%
Population Normal (%) [4]: 96% and 94%
Population Pyknosed Nuclei (%) [4]: 43% and 78%
Population Tubulin-Different-Phenotype (%) [4]: 100% and 93%
Population Apoptotic (%) [5]: 64% and 83%
Population Fragmented Nuclei (%) [5]: 12% and 4%
Population Healthy Nuclei (%) [5]: 50% and 68%
Population Hoechst High Intensity Objects (%) [5]: 1% and 0%
Population Membrane Permeable-Phenotype (%) [5]: 6% and 7%
Population Mitochondria Different-Phenotype (%) [5]: 20% and 28%
Population Mitotic Cells (%) [5]: 35% and 16%
Population Normal (%) [5]: 98% and 99%
Population Pyknosed Nuclei (%) [5]: 37% and 26%
Population Tubulin-Different-Phenotype (%) [5]: 24% and 46%
Population Apoptotic (%) [6]: 92%
Population Healthy Nuclei (%) [6]: 5% and 9%
Population Hoechst High Intensity Objects (%) [6]: 0% and 3%
Population Membrane Permeable-Phenotype (%) [6]: 100% and 73%
Population Mitochondria Different-Phenotype (%) [6]: 66% and 73%
Population Mitotic Cells (%) [6]: 7%
Population Normal (%) [6]: 100% and 96%
Population Pyknosed Nuclei (%) [6]: 49% and 76%
Population Tubulin-Different-Phenotype (%) [6]: 100%

Cc1ccc(C(=O)Nc2cc(N3CCN(C)CC3)cc(C(F)(F)F)c2)cc1-n1cc(-c2cnn(C)c2C)nn1.Cl
Population Apoptotic (%) [1]: 25% and 60%
Population Healthy Nuclei (%) [1]: 70% and 79%
Population Hoechst High Intensity Objects (%) [1]: 0%
Population Membrane Permeable-Phenotype (%) [1]: 12% and 17%
Population Mitotic Cells (%) [1]: 75% and 39%
Population Normal (%) [1]: 100%
Population Pyknosed Nuclei (%) [1]: 8% and 17%
Population Tubulin-Different-Phenotype (%) [1]: 69% and 29%
Population Apoptotic (%) [2]: 60% and 83%
Population Healthy Nuclei (%) [2]: 69% and 51%
Population Hoechst High Intensity Objects (%) [2]: 0%
Population Membrane Permeable-Phenotype (%) [2]: 28% and 37%
Population Mitochondria Different-Phenotype (%) [2]: 42% and 62%
Population Mitotic Cells (%) [2]: 39% and 16%
Population Normal (%) [2]: 100%
Population Pyknosed Nuclei (%) [2]: 24% and 19%
Population Tubulin-Different-Phenotype (%) [2]: 86% and 87%
Population Apoptotic (%) [3]: 31% and 70%
Population Healthy Nuclei (%) [3]: 55% and 73%
Population Hoechst High Intensity Objects (%) [3]: 0%
Population Membrane Permeable-Phenotype (%) [3]: 0% and 9%
Population Mitotic Cells (%) [3]: 68% and 29%
Population Normal (%) [3]: 100%
Population Pyknosed Nuclei (%) [3]: 27% and 24%
Population Tubulin-Different-Phenotype (%) [3]: 68% and 44%
Total Cell Count [3]: 69 and 193
Population Apoptotic (%) [4]: 85%
Population Fragmented Nuclei (%) [4]: 28% and 10%
Population Healthy Nuclei (%) [4]: 46% and 50%
Population Hoechst High Intensity Objects (%) [4]: 3% and 0%
Population Membrane Permeable-Phenotype (%) [4]: 23% and 42%
Population Mitochondria Different-Phenotype (%) [4]: 38% and 55%
Population Mitotic Cells (%) [4]: 14%
Population Normal (%) [4]: 96% and 99%
Population Pyknosed Nuclei (%) [4]: 25% and 38%
Population Tubulin-Different-Phenotype (%) [4]: 69% and 89%
Population Apoptotic (%) [5]: 69% and 75%
Population Fragmented Nuclei (%) [5]: 9% and 3%
Population Healthy Nuclei (%) [5]: 65% and 72%
Population Hoechst High Intensity Objects (%) [5]: 0%
Population Membrane Permeable-Phenotype (%) [5]: 4% and 8%
Population Mitotic Cells (%) [5]: 30% and 24%
Population Normal (%) [5]: 100% and 99%
Population Pyknosed Nuclei (%) [5]: 24%
Population Tubulin-Different-Phenotype (%) [5]: 72% and 41%
Population Apoptotic (%) [6]: 92% and 100%
Population Healthy Nuclei (%) [6]: 21% and 26%
Population Hoechst High Intensity Objects (%) [6]: 0%
Population Membrane Permeable-Phenotype (%) [6]: 52% and 22%
Population Mitochondria Different-Phenotype (%) [6]: 63% and 55%
Population Mitotic Cells (%) [6]: 7% and 0%
Population Normal (%) [6]: 99% and 100%
Population Pyknosed Nuclei (%) [6]: 67% and 38%
Population Tubulin-Different-Phenotype (%) [6]: 86% and 66%

CCNc1ccc(-c2nn(-c3ccccc3C)c3c2C(C)Cc2nc(NC(=O)OC)sc2-3)cn1.O=C(O)C(F)(F)F (stereo not drawn)
Population Apoptotic (%) [1]: 72% and 80%
Population Fragmented Nuclei (%) [1]: 14% and 11%
Population Healthy Nuclei (%) [1]: 71% and 73%
Population Hoechst High Intensity Objects (%) [1]: 0% and 1%
Population Membrane Permeable-Phenotype (%) [1]: 5% and 2%
Population Mitochondria Different-Phenotype (%) [1]: 5% and 4%
Population Mitotic Cells (%) [1]: 27% and 20%
Population Normal (%) [1]: 100% and 98%
Population Pyknosed Nuclei (%) [1]: 14%
Population Tubulin-Different-Phenotype (%) [1]: 55% and 24%
Total Cell Count [1]: 200 and 68
Population Apoptotic (%) [2]: 83% and 88%
Population Fragmented Nuclei (%) [2]: 32% and 18%
Population Healthy Nuclei (%) [2]: 25% and 55%
Population Hoechst High Intensity Objects (%) [2]: 0%
Population Membrane Permeable-Phenotype (%) [2]: 28% and 25%
Population Mitotic Cells (%) [2]: 16% and 11%
Population Normal (%) [2]: 100% and 99%
Population Pyknosed Nuclei (%) [2]: 42% and 25%
Population Tubulin-Different-Phenotype (%) [2]: 57% and 88%
Population Apoptotic (%) [3]: 84% and 75%
Population Fragmented Nuclei (%) [3]: 14% and 6%
Population Healthy Nuclei (%) [3]: 63% and 74%
Population Hoechst High Intensity Objects (%) [3]: 0%
Population Membrane Permeable-Phenotype (%) [3]: 2% and 8%
Population Mitochondria Different-Phenotype (%) [3]: 9% and 2%
Population Mitotic Cells (%) [3]: 15% and 25%
Population Normal (%) [3]: 100%
Population Pyknosed Nuclei (%) [3]: 21% and 19%
Population Tubulin-Different-Phenotype (%) [3]: 58% and 34%
Total Cell Count [3]: 176 and 63
Population Apoptotic (%) [4]: 72% and 89%
Population Healthy Nuclei (%) [4]: 18% and 39%
Population Hoechst High Intensity Objects (%) [4]: 0%
Population Membrane Permeable-Phenotype (%) [4]: 14% and 32%
Population Mitochondria Different-Phenotype (%) [4]: 28% and 63%
Population Mitotic Cells (%) [4]: 27% and 10%
Population Normal (%) [4]: 100% and 99%
Population Pyknosed Nuclei (%) [4]: 29% and 45%
Population Tubulin-Different-Phenotype (%) [4]: 42% and 83%
Population Apoptotic (%) [5]: 72% and 80%
Population Fragmented Nuclei (%) [5]: 9% and 7%
Population Healthy Nuclei (%) [5]: 52% and 57%
Population Hoechst High Intensity Objects (%) [5]: 0% and 1%
Population Membrane Permeable-Phenotype (%) [5]: 6% and 7%
Population Mitochondria Different-Phenotype (%) [5]: 9% and 2%
Population Mitotic Cells (%) [5]: 27% and 20%
Population Normal (%) [5]: 99% and 98%
Population Pyknosed Nuclei (%) [5]: 37% and 35%
Population Tubulin-Different-Phenotype (%) [5]: 69% and 25%
Total Cell Count [5]: 157 and 71
Population Apoptotic (%) [6]: 90% and 93%
Population Healthy Nuclei (%) [6]: 10% and 28%
Population Hoechst High Intensity Objects (%) [6]: 0%
Population Membrane Permeable-Phenotype (%) [6]: 66% and 43%
Population Mitotic Cells (%) [6]: 10% and 6%
Population Normal (%) [6]: 100% and 99%
Population Pyknosed Nuclei (%) [6]: 33% and 61%
Population Tubulin-Different-Phenotype (%) [6]: 100% and 84%

Cc1cc(C2CCCNC2)ccc1Nc1ncc(Br)c(NCc2cccc3c2C(C)(C)C(=O)N3)n1 (stereo not drawn)
Population Apoptotic (%) [1]: 50% and 63%
Population Healthy Nuclei (%) [1]: 57% and 78%
Population Hoechst High Intensity Objects (%) [1]: 0%
Population Membrane Permeable-Phenotype (%) [1]: 31% and 29%
Population Mitochondria Different-Phenotype (%) [1]: 9% and 19%
Population Mitotic Cells (%) [1]: 50% and 36%
Population Normal (%) [1]: 100%
Population Pyknosed Nuclei (%) [1]: 10% and 11%
Population Tubulin-Different-Phenotype (%) [1]: 65% and 44%
Total Cell Count [1]: 56 and 99
Population Apoptotic (%) [2]: 82% and 73%
Population Fragmented Nuclei (%) [2]: 28% and 14%
Population Healthy Nuclei (%) [2]: 42% and 69%
Population Hoechst High Intensity Objects (%) [2]: 0%
Population Membrane Permeable-Phenotype (%) [2]: 24% and 20%
Population Mitochondria Different-Phenotype (%) [2]: 56% and 54%
Population Mitotic Cells (%) [2]: 17% and 26%
Population Normal (%) [2]: 100%
Population Pyknosed Nuclei (%) [2]: 28% and 16%
Population Tubulin-Different-Phenotype (%) [2]: 88% and 83%
Population Apoptotic (%) [3]: 70% and 51%
Population Healthy Nuclei (%) [3]: 54% and 72%
Population Hoechst High Intensity Objects (%) [3]: 1% and 0%
Population Membrane Permeable-Phenotype (%) [3]: 17% and 15%
Population Mitochondria Different-Phenotype (%) [3]: 34% and 21%
Population Mitotic Cells (%) [3]: 30% and 48%
Population Normal (%) [3]: 98% and 100%
Population Pyknosed Nuclei (%) [3]: 18% and 21%
Population Tubulin-Different-Phenotype (%) [3]: 75% and 58%
Total Cell Count [3]: 54 and 125
Population Apoptotic (%) [4]: 88% and 66%
Population Fragmented Nuclei (%) [4]: 27% and 10%
Population Hoechst High Intensity Objects (%) [4]: 0%
Population Membrane Permeable-Phenotype (%) [4]: 66% and 31%
Population Mitochondria Different-Phenotype (%) [4]: 66% and 61%
Population Mitotic Cells (%) [4]: 12% and 33%
Population Normal (%) [4]: 100% and 99%
Population Pyknosed Nuclei (%) [4]: 53% and 25%
Population Tubulin-Different-Phenotype (%) [4]: 88% and 82%
Population Apoptotic (%) [5]: 87% and 70%
Population Fragmented Nuclei (%) [5]: 8% and 20%
Population Healthy Nuclei (%) [5]: 74% and 64%
Population Hoechst High Intensity Objects (%) [5]: 0% and 1%
Population Membrane Permeable-Phenotype (%) [5]: 13% and 14%
Population Mitochondria Different-Phenotype (%) [5]: 16% and 21%
Population Mitotic Cells (%) [5]: 12% and 30%
Population Normal (%) [5]: 100% and 98%
Population Pyknosed Nuclei (%) [5]: 17% and 15%
Population Tubulin-Different-Phenotype (%) [5]: 63% and 46%
Total Cell Count [5]: 175 and 65
Population Apoptotic (%) [6]: 91% and 87%
Population Fragmented Nuclei (%) [6]: 19% and 8%
Population Hoechst High Intensity Objects (%) [6]: 0% and 2%
Population Membrane Permeable-Phenotype (%) [6]: 100% and 43%
Population Mitochondria Different-Phenotype (%) [6]: 50% and 83%
Population Mitotic Cells (%) [6]: 8% and 12%
Population Normal (%) [6]: 100% and 97%
Population Pyknosed Nuclei (%) [6]: 76% and 43%
Population Tubulin-Different-Phenotype (%) [6]: 100% and 82%
